Ratio, IC50 and Activity data for one compound are collected here from ChEMBL document CHEMBL4715824, “Chemical Proteomic Characterization of a Covalent KRASG12C Inhibitor” (ACS Med Chem Lett, 2018).

Test [1] addresses T1, Quinone oxidoreductase (Homo sapiens) (UniProt Q08257).
T1 sequence (whole entry): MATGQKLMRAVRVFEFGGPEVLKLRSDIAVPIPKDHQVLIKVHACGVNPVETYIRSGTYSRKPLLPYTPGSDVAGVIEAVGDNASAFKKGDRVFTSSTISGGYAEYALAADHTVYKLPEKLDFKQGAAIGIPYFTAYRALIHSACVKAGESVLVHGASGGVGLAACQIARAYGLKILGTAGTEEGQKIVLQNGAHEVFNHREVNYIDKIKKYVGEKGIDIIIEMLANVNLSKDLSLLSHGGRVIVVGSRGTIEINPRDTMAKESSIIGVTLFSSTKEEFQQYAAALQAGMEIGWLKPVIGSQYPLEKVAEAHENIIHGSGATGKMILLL
Nature of the test: Covalent binding affinity to CRYZ at Cys45 residue in human NCI-H358 cells assessed as log2 H/L ratio at 10 uM pretreated for 3 hrs followed by N-(((6S,7R)-7-(4-chloro-3-fluorophenyl)-1,4-oxazepan-6-yl)methyl)-2-hydroxyacetamide treatment for 3 hrs by competitive TMT click chemistry pull-down experiment based LC-MS/MS analysis. In kind it is cell-based. As to conditions: time 6.0 hrs. In outline: (§1)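 H358 cells were pretreated with DMSO (n = 3) or 10 μM compound for 3 h, then 2 μM alkyne probe was added for another 3 h. Cells were lysed, clicked onto azide-agarose resin, digested, TMT-labelled and pooled. The pool was fractionated by high-pH HPLC and each fraction run twice by 60 min low-pH nano LC-MS/MS. Readout was log2 compound/DMSO normalized reporter intensity, with a least-squares means test and FDR adjustment.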

For another test, the target named is T2, Quinone oxidoreductase (Homo sapiens, UniProt Q08257).
T2 sequence (Q08257 whole entry): T1 sequence (whole entry)
As to the kind of experiment: Covalent binding affinity to CRYZ at Cys45 residue in human NCI-H358 cells assessed as reduction of log2 H/L ratio for tryptic peptide […] incubated for 4 hrs followed by cell lysis and subsequently labelled with light thiol probe N-((S)-18-iodo-11-isopropyl-10,13,17-trioxo-3,6-dioxa-9,12,16-triazaoctadecyl)-6-((4R,5S)-5-methyl-2-oxoimidazolidin-4-yl)hexanamide and heavy thiol probe 4 for 1 hr under dark conditions followed by tryptic digestion for overnight and measured by discovery ABPP based nano LC-MS/MS analysis. In outline:
(§2)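 H358 cells were treated 4 h with DMSO, 0.08, 0.4, 2 or 10 μM, each paired with DMSO control cells, in biological duplicate. After lysis and denaturation, treated lysate took heavy thiol probe and control lysate took light probe. Lysates were combined equally, and probe-labelled tryptic peptides were streptavidin-enriched. Peptides were run twice by 180 min data-dependent nano LC-MS/MS. Hits needed log2 H/L below −0.776 (3σ) plus a dose-dependent decrease.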

Test [2] concerns the target T3, Retinaldehyde dehydrogenase 3 (Homo sapiens) (UniProt P47895).
T3 sequence (whole entry): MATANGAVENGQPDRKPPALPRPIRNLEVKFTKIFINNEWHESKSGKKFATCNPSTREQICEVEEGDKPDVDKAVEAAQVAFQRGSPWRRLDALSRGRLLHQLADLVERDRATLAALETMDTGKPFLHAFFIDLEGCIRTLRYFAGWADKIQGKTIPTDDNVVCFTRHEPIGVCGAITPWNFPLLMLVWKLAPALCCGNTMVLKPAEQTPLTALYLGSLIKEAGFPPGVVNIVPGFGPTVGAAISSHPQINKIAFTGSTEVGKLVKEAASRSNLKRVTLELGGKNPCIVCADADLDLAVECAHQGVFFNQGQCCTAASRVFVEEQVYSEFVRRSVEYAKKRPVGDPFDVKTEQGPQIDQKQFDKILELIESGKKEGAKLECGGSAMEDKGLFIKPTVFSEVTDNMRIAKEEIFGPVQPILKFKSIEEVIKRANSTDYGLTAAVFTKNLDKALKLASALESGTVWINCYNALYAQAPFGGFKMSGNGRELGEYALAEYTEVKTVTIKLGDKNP
As to the kind of experiment: Covalent binding affinity to ALDH1A3 at Cys52 residue in human NCI-H358 cells assessed as log2 H/L ratio at 10 uM pretreated for 3 hrs followed by N-(((6S,7R)-7-(4-chloro-3-fluorophenyl)-1,4-oxazepan-6-yl)methyl)-2-hydroxyacetamide treatment for 3 hrs by competitive TMT click chemistry pull-down experiment based LC-MS/MS analysis. The test is classed as cell-based. As to conditions: time 6.0 hrs. In a few lines:
as §1

A further test deals with GTPase KRas (Homo sapiens, UniProt P01116, G12C). As to the kind of experiment: Covalent binding affinity to KRAS G12C mutant at Cys12 residue in human NCI-H358 cells assessed as reduction of log2 H/L ratio for tryptic peptide […] incubated for 4 hrs followed by cell lysis and subsequently labelled with light thiol probe N-((S)-18-iodo-11-isopropyl-10,13,17-trioxo-3,6-dioxa-9,12,16-triazaoctadecyl)-6-((4R,5S)-5-methyl-2-oxoimidazolidin-4-yl)hexanamide and heavy thiol probe 4 for 1 hr under dark conditions followed by tryptic digestion for overnight and measured by ABPP target occupancy based UHPLC Q-SIM MS analysis. In outline:
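Target occupancy: H358 cells were treated 4 h with DMSO, 0.08, 0.4, 2 or 10 μM, each paired with DMSO controls, in duplicate. Lysates were labelled heavy (treated) or light (control) with thiol probe, combined, trypsinized and streptavidin-enriched. The LVVVGAC*GVGK peptide pair was measured by UHPLC Q-SIM, with AUC H/L as occupancy. Each point averaged four MS injections, and IC50 came from the concentration-response curve.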

The test system of a further test is NCI-H358. Nature of the test: Antiproliferative activity against human NCI-H358 cells harboring KRAS G12C mutant assessed as reduction in cell viability. The test is classed as functional, cell-based.
For the next test, the target named is T4, Heme oxygenase 2 (Homo sapiens, UniProt P30519).
T4 sequence (P30519 whole entry): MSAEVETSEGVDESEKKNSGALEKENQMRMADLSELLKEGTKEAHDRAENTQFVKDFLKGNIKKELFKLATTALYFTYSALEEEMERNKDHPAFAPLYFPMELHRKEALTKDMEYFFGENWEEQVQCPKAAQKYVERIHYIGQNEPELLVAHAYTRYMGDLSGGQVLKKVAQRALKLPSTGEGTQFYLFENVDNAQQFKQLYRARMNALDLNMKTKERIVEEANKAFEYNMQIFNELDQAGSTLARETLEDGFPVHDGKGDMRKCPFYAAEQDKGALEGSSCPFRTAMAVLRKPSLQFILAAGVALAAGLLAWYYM
As to the kind of experiment: Covalent binding affinity to HMOX2 at Cys282 residue in human NCI-H358 cells assessed as reduction of log2 H/L ratio for tryptic peptide […] incubated for 4 hrs followed by cell lysis and subsequently labelled with light thiol probe N-((S)-18-iodo-11-isopropyl-10,13,17-trioxo-3,6-dioxa-9,12,16-triazaoctadecyl)-6-((4R,5S)-5-methyl-2-oxoimidazolidin-4-yl)hexanamide and heavy thiol probe 4 for 1 hr under dark conditions followed by tryptic digestion for overnight and measured by discovery ABPP based nano LC-MS/MS analysis. In outline: as §2

The test system of test [3] is GTPase KRas (Homo sapiens), P01116 [G12C]. As to the kind of experiment: Covalent binding affinity to KRAS G12C mutant at Cys12 residue in human NCI-H358 cells assessed as reduction of log2 H/L ratio for tryptic peptide LVVVGACGVGK at 2 uM incubated for 4 hrs followed by cell lysis and subsequently labelled with light thiol probe N-((S)-18-iodo-11-isopropyl-10,13,17-trio …. The test is classed as cell-based.

In another test the test system is NCI-H2030. As to the kind of experiment: Antiproliferative activity against human NCI-H2030 cells harboring KRAS G12C mutant assessed as reduction in cell viability. In kind it is functional, cell-based.

SMILES strings stand for the structures. Calls of active or inactive are those of the source. No cut-off for these calls is given here.

As a reminder, the IC50 is the point on the concentration scale where inhibition reaches its midpoint.

Regarding `C=CC(=O)N1CCN(c2ncnc3c(F)c(-c4c(O)cccc4F)c(Cl)cc23)CC1`, the Ratio in test [1] was 0.15; in test [2] it was -1.1. Further, the IC50 at Quinone oxidoreductase turned out to be 8.44 µM; on GTPase KRas, 1800 nM; in the test on NCI-H358, 640 nM; at Heme oxygenase 2 it was 7.64 µM; in the test with NCI-H2030 it was 160 nM. The result in test [3] was Active.
